Source: ChEMBL document CHEMBL1641466, “Structure based evolution of a novel series of positive modulators of the AMPA receptor” (Bioorg Med Chem Lett, 2011)
≈ marks a conversion by molar mass, not a printed value.

Assays:
[1] = target: Glutamate receptor 2 (Homo sapiens, UniProt P42262); test: Modulatory activity at GluA2 receptor LBD
[2] = Solubility of the compound; assay type: physicochemical
[3] = Clearance in Wistar rat at 2 mg/kg, iv and 10 mg/kg, po; assay type: ADME, organism-based; details: in vivo
[4] = Permeability from basolateral to apical side of human Caco2 cells; assay type: ADME, cell-based; details: Caco-2, read-out: permeability
[5] = Intrinsic clearance in human microsomes assessed per mg of protein; assay type: ADME, Microsome
[6] = Half life in Wistar rat at 2 mg/kg, iv and 10 mg/kg, po; assay type: ADME, organism-based; details: in vivo
[7] = Bioavailability in Wistar rat at 2 mg/kg, iv and 10 mg/kg, po; assay type: ADME, organism-based; details: in vivo
[8] = Volume of distribution at steady state in Wistar rat at 2 mg/kg, iv and 10 mg/kg, po; assay type: ADME, organism-based; details: in vivo, read-out: Vdss
[9] = Cmax in Wistar rat cerebrospinal fluid at 2 mg/kg, ip; assay type: ADME, organism-based; design: dose 2 mg/kg, route intraperitoneal
Method in brief: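 Wistar BRL rats dosed 2 mg/kg i.p.; drug concentration measured in CSF to gauge CNS exposure, Cmax reported.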

[10] = Permeability from apical to basolateral side of human Caco2 cells; assay type: ADME, cell-based; details: Caco-2, read-out: permeability
[11] = tested on: Hepatocyte; test: Metabolic stability in rat hepatocytes assessed per cells; assay type: ADME, cell-based
[12] = Intrinsic clearance in rat microsomes assessed per mg of protein; assay type: ADME, Microsome
[13] = Half life in Wistar rat at 1 mg/kg, iv and 5 mg/kg, po; assay type: ADME, organism-based; details: in vivo
Method in brief: (§1)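 Wistar BRL rats; pharmacokinetics from 1 mg/kg i.v. and 5 mg/kg p.o. dosing; plasma clearance, half-life and oral bioavailability (F%) derived.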

[14] = Bioavailability in Wistar rat at 1 mg/kg, iv and 5 mg/kg, po; assay type: ADME, organism-based; details: in vivo; method in brief: as §1
[15] = Plasma concentration in Wistar rat at 1 mg/kg, iv and 5 mg/kg, po; assay type: ADME, organism-based

Chain of Glutamate receptor 2 (P42262 whole entry, the tested form may be a part): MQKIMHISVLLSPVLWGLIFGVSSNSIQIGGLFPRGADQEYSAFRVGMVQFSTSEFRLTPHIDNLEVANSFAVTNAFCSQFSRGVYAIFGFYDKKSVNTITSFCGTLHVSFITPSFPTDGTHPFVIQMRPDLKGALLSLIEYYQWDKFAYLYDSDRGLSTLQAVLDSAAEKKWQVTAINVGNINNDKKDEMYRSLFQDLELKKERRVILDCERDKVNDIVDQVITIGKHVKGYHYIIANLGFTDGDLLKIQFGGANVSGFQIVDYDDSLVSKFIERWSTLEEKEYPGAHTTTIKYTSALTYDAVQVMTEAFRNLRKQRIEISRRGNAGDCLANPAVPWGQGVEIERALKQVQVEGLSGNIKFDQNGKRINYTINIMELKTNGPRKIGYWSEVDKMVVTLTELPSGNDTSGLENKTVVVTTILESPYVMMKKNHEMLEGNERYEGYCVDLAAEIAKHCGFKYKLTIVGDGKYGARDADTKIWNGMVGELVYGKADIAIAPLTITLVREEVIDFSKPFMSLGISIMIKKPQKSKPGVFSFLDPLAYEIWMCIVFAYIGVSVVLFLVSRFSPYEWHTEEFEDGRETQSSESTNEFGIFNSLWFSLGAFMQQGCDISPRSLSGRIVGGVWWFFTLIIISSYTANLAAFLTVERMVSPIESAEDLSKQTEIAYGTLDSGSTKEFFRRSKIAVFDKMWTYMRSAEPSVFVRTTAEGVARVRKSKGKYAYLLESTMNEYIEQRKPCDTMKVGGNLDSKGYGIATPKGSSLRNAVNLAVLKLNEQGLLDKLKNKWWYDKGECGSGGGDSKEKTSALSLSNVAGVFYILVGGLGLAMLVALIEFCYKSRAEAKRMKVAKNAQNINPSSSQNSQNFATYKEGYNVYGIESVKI

Row | EC50 [1] [nM] | SMILES | other results
1 | 100 | CC(C)S(=O)(=O)N[C@H]1Cc2ccc(Cn3nc(C(F)(F)F)cc3C(F)(F)F)cc2C1 | solubility [2]: < 1 µg/mL
2 | 1260 | CC(C)S(=O)(=O)N[C@H]1Cc2ccc(Cn3nc(C(F)(F)F)c4c3CCCC4)cc2C1 | –
3 | 1000 | CN(C)S(=O)(=O)N[C@@H]1Cc2ccc(Cn3cc(CO)c(C(F)(F)F)n3)cc2C1 | –
4 | 398 | NC(=O)c1c(NC(=O)Cn2cc(CO)c(C(F)(F)F)n2)sc2c1CCCC2 | solubility [2]: 20 µg/mL (≈ 49.7 µM)
5 | 100 | CC(C)S(=O)(=O)NC1CCc2cc(Cn3cc(CO)c(C(F)(F)F)n3)ccc21 (stereo not given) | –
6 | 158 | O=S(=O)(NC1CCc2cc(Cn3cc(CO)c(C(F)(F)F)n3)ccc21)C1CC1 (stereo not given) | –
7 | 398 | CCS(=O)(=O)N[C@H]1Cc2ccc(Cn3cc(CO)c(C(F)(F)F)n3)cc2C1 | –
8 | 1260 | CCn1nc(C(F)(F)F)cc1Cc1ccc2c(c1)C[C@@H](NS(=O)(=O)C(C)C)C2 | –
9 | 2510 | O=S(=O)(N[C@@H]1Cc2ccc(Cn3cc(CO)c(C(F)(F)F)n3)cc2C1)C(F)(F)F | clearance [3]: 1.9 mL/min/kg; Papp B→A [4]: 26.4 ×10⁻⁶ cm/s; clearance [5]: < 12 µL/min/mg; half-life [6]: 7.4 h; bioavailability [7]: 100%; Vd [8]: 1 L/kg; Cmax [9]: 120 nM; solubility [2]: 84 µg/mL (≈ 189 µM); Papp A→B [10]: 16.9 ×10⁻⁶ cm/s; Stability [11]: < 6 µL/min; clearance [12]: < 12 µL/min/mg
10 | 1260 | CC(C)S(=O)(=O)N[C@H]1Cc2ccc(Cn3cc(CCO)c(C(F)(F)F)n3)cc2C1 | –
11 | 7940 | CS(=O)(=O)N[C@H]1Cc2ccc(Cn3cc(CO)c(C(F)(F)F)n3)cc2C1 | –
12 | 2510 | O=S(=O)(N[C@@H]1Cc2ccc(Cn3cc(CO)c(C(F)(F)F)n3)cc2C1)C1CC1 | –
13 | 1260 | CC(C)S(=O)(=O)N[C@H]1Cc2ccc(Cn3cc(CF)c(C(F)(F)F)n3)cc2C1 | –
14 | 3980 | CC(C)S(=O)(=O)N[C@H]1Cc2ccc(Cn3ncc(CO)c3C(F)(F)F)cc2C1 | –
15 | 2000 | COc1ccccc1S(=O)(=O)NC1CCc2cc(Cn3cc(CO)c(C(F)(F)F)n3)ccc21 (stereo not given) | –
16 | 398 | CC(C)S(=O)(=O)N[C@@H]1Cc2ccc(Cn3cc(CO)c(C(F)(F)F)n3)cc2C1 | –
17 | 501 | CC(C)S(=O)(=O)N[C@H]1Cc2ccc(Cn3cc(CO)c(C(F)(F)F)n3)cc2C1 | Papp B→A [4]: 29 ×10⁻⁶ cm/s; microsomal CLint [5]: 23 µL/min/mg; Papp A→B [10]: 12.8 ×10⁻⁶ cm/s; microsomal CLint [12]: 31 µL/min/mg
18 | 794 | CCNCc1cn(CC(=O)Nc2sc3c(c2C(N)=O)CCCC3)nc1C(F)(F)F | half-life [6]: 1.1 h
19 | 5010 | O=S(=O)(N[C@H]1Cc2ccc(Cn3cc(CO)c(C(F)(F)F)n3)cc2C1)C(F)(F)F | –
20 | 794 | CC(C)S(=O)(=O)N[C@H]1Cc2ccc(Cn3cc(CO)c(C(F)(F)F)c3)cc2C1 | –
21 | 1580 | CC(C)S(=O)(=O)N[C@H]1Cc2ccc(Cn3nc(C(F)(F)F)c4c3CCNC4)cc2C1 | –
22 | 1000 | CC(C)S(=O)(=O)N[C@H]1Cc2ccc(Cc3ccc(C(F)(F)F)o3)cc2C1 | –
23 | – | CC(C)S(=O)(=O)NC[C@H](C)c1ccc(-n2cc(CO)c(C(F)(F)F)n2)cc1 | Papp B→A [4]: 28.7 ×10⁻⁶ cm/s; microsomal CLint [5]: < 12 µL/min/mg; half-life [13]: 1 h; bioavailability [14]: 3.2%; clearance [15]: 49.7 mL/min/kg; Papp A→B [10]: 20.6 ×10⁻⁶ cm/s; microsomal CLint [12]: < 12 µL/min/mg
24 | 501 | CS(=O)(=O)NC1CCc2cc(Cn3cc(CO)c(C(F)(F)F)n3)ccc21 (stereo not given) | –
25 | 1260 | Cn1cc(S(=O)(=O)NC2CCc3cc(Cn4cc(CO)c(C(F)(F)F)n4)ccc32)c(C(F)(F)F)n1 (stereo not given) | –

Row | SMILES | EC50 [1] [nM] | other results
26 | CC(C)S(=O)(=O)NC1Cc2ccc(-n3cc(CO)c(C(F)(F)F)n3)cc2C1 (racemic) | > 31600 | –
